Laboratory results reported in ChEMBL document CHEMBL3588831, “Synthesis and in Vivo Evaluation of [123I]Melanin-Targeted Agents” (J Med Chem, 2015).

Experiments:
[1] = Retention time of the compound by HPLC method; type: physicochemical
[2] = tested on: Brain; assay: Drug distribution in brain of C57BL/6J mouse bearing mouse B16F0 cells at 18 to 20 MBq, iv measured over 72 hrs by SPECT imaging study; type: ADME, organism-based; details: in vivo
Method in brief: (§1)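 Female C57BL/6J mice bearing s.c. B16F0 tumors (11 days growth) received 18−20 MBq in 100 μL via lateral tail vein (n = 3). Isoflurane anesthesia (5% induction, 2−2.5% maintenance) on a 37 °C heating pad. Planar γ-camera imaging at 10−60 min (5 min frames), 3 and 6 h, 24, 48 and 72 h. Radioactivity localization assessed visually.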

[3] = Drug distribution in eyes of C57BL/6J mouse bearing mouse B16F0 cells at 18 to 20 MBq, iv measured over 72 hrs by SPECT imaging study; type: ADME, organism-based, Eye; details: in vivo
Method in brief: (§2)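 Female C57BL/6J mice (5–6 weeks) were inoculated s.c. on the left flank with 3 × 10^5 B16F0 cells in PBS and used after 11 days, with tumors 2–12 mm. Each received 18–20 MBq in 100 μL by lateral tail vein (n = 3 per tracer). Planar SPECT was done under isoflurane at 10–60 min, 3, 6, 24, 48 and 72 h. ROI pixel values were decay-corrected.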

[4] = Drug distribution in thyroid gland of C57BL/6J mouse bearing mouse B16F0 cells at 18 to 20 MBq, iv after 72 hrs by SPECT imaging study; type: ADME, organism-based; details: in vivo; method in brief: as §2
[5] = Drug distribution in thyroid gland of C57BL/6J mouse bearing mouse B16F0 cells at 18 to 20 MBq, iv after 3 hrs by SPECT imaging study; type: ADME, organism-based; details: in vivo; method in brief: as §2
[6] = tested on: Brain; assay: Drug distribution in brain of C57BL/6J mouse bearing mouse B16F0 cells at 18 to 20 MBq, iv within 1 hr by SPECT imaging study; type: ADME, organism-based; details: in vivo; method in brief: as §1
[7] = Drug distribution in thyroid gland of C57BL/6J mouse bearing mouse B16F0 cells at 18 to 20 MBq, iv after 24 hrs by SPECT imaging study; type: ADME, organism-based; details: in vivo; method in brief: as §2

SMILES	Retention_time [1] [min]	Drug uptake [2]	Drug uptake [3]	Drug uptake [4]	Drug uptake [5]	Drug uptake [6]	Drug uptake [7]
O=C(CN1Cc2ccccc2C1=O)N1CCN(Cc2ccc([123I])cc2)CC1	17.3	Not Active	Active				
CCN(CC)CCNC(=O)c1cnc2cc([123I])ccc2n1	15.7	Active	Active		Active	Active	
O=C1c2ccccc2CN1CC(=O)N1C[C@@H]2C[C@H]1CN2Cc1ccc([123I])cc1	15.9	Not Active	Active	Active			

The next lines start with the values.

Retention_time [1] [min]	Drug uptake [2]	Drug uptake [3]	Drug uptake [4]	Drug uptake [5]	Drug uptake [6]	Drug uptake [7]	SMILES
14.5	Not Active	Active	Active				O=C(CN1Cc2ccccc2C1=O)N1CCCN(Cc2ccc([123I])cc2)CC1
16	Not Active	Active				Active	O=C(c1cccnc1)N1CCN(Cc2ccc([123I])cc2)CC1
